Measurements from ChEMBL document CHEMBL1221214, “Cytosporone B is an agonist for nuclear orphan receptor Nur77” (Nat Chem Biol, 2008).
Activity calls are given as the source filed them.

Assays:
[1] = biological target: T1, Nuclear receptor subfamily 4immunitygroup A member 1 (Homo sapiens, UniProt P22736); assay: Agonist activity at nuclear orphan receptor Nur77 in human BGC823 cells bearing beta-galactosidase expression vector assessed as transcriptional activation of thyroid receptor reporter gene after 12 hrs by luciferase assay; assay type: functional, cell-based; conditions: BGC-823
Mus musculus [2] = assay: Increase in blood glucose level in Nr4a1 deficient mouse C57BL/6 at 50 mg/kg, ip within 30 mins; assay type: functional; conditions: route intraperitoneal
Procedure, shortened: (§1)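 C57BL/6 mice (wild-type or Nr4a1-/-, six weeks old) fasted 16 h with water, then given 50 mg kg-1 intraperitoneally. DMSO (50 μl) or injection without vehicle served as controls. Tail-vein blood glucose was read by glucometer at 15, 30, 60, 90, 120, 180 and 300 min. Means ± s.e.m.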

[3] = biological target: T1, Nuclear receptor subfamily 4immunitygroup A member 1; assay: Binding affinity to GST-tagged nuclear orphan receptor Nur77 at 25 degC by fluorescence quenching analysis
Procedure, shortened: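 GST-Nur77 intrinsic fluorescence (emission maximum 336 nm) monitored while increasing Csn-B amounts were added; inner-filter contribution estimated with GST alone and subtracted to give corrected quenching curves.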

[4] = biological target: T1, Nuclear receptor subfamily 4immunitygroup A member 1; assay: Agonist activity at nuclear orphan receptor Nur77 in human BGC823 cells bearing beta-galactosidase expression vector assessed as transcriptional activation of estrogen receptor reporter gene after 12 hrs by luciferase assay; assay type: functional, cell-based; conditions: BGC-823
[5] = biological target: Nuclear receptor subfamily 4 group A member 2 (Homo sapiens) (UniProt P43354); assay: Agonist activity at nuclear orphan receptor Nurr1 expressed in human BGC823 cells co-transfected with fused GAL4-Nurr1(LBD) assessed as transactivation after 12 hrs by transactivation assay; assay type: functional, cell-based; conditions: BGC-823
BGC-823 [6] = assay: Induction of SRC2 recruitment to NurRE in human BGC823 cells after 12 hrs by luciferase/beta-galactosidase reporter assay; assay type: functional, cell-based
Procedure, shortened: (§2)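 BGC-823 cells cotransfected with or without SRC-1, SRC-2 or SRC-3, plus NurRE-luciferase reporter and β-galactosidase, then treated for 12 h at a range of concentrations. Fold induction is each luciferase activity relative to non-SRC transfection at the same concentration.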

[7] = biological target: T1, Nuclear receptor subfamily 4immunitygroup A member 1; assay: Induction of Nur77-SRC2 interaction in HEK293T cells by GST-pull-down assay; assay type: cell-based; conditions: HEK-293T
Procedure, shortened: (§3)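 293T cells transfected with Flag-SRC-1, -2 or -3 and treated at 10⁻⁶ M for 3 h. Lysates were incubated with GST-Nur77 or GST alone, and bound SRC was detected by pull-down against input levels.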

[8] = biological target: Nuclear receptor subfamily 4 group A member 1 (Mus musculus) (UniProt P12813); assay: Agonist activity at Nur77 in Nr4a1-/- mouse transfected withGAL4-Y453A assessed as transcriptional activation of luciferase reporter gene
L02 = assay: Antiproliferative activity against human HL7702 cells assessed as number of viable cells after 72 hrs by MTT assay; assay type: functional, cell-based
[9] = biological target: T1, Nuclear receptor subfamily 4immunitygroup A member 1; assay: Agonist activity at Nur77 expressed in human BGC823 cells assessed as Nr4a1mRNA expression by real-time PCR; assay type: functional, cell-based; conditions: BGC-823
[10] = biological target: Nuclear receptor subfamily 4 group A member 1 (Mus musculus) (UniProt P12813); assay: Agonist activity at Nur77 in insulin treated mouse C57BL/6 assessed as fructose-1,6-bisphosphatase mRNA after 60 mins by real-time PCR relative to control; assay type: functional
[11] = biological target: T1, Nuclear receptor subfamily 4immunitygroup A member 1; assay: Agonist activity at nuclear orphan receptor Nur77 in human BGC823 cells bearing beta-galactosidase expression vector assessed as transcriptional activation of NurRE reporter gene after 12 hrs by luciferase assay; assay type: functional, cell-based; conditions: BGC-823
BGC-823 [12] = assay: Induction of Nur77 mediated apoptosis in human BGC823 cells assessed as nuclear DNA condensation by flow cytometry assay; assay type: functional, cell-based
Mus musculus [13] = assay: Increase in blood glucose level in wild-type mouse C57BL/6 at 50 mg/kg, ip within 30 mins; assay type: functional; conditions: route intraperitoneal; procedure, shortened: as §1
[14] = biological target: T1, Nuclear receptor subfamily 4immunitygroup A member 1; assay: Binding affinity to nuclear orphan receptor Nur77-DNA binding domain at 5 uM by fluorescence quenching analysis
[15] = biological target: Nuclear receptor subfamily 4 group A member 3 (Homo sapiens) (UniProt Q92570); assay: Agonist activity at nuclear orphan receptor NOR1 expressed in human BGC823 cells co-transfected with fused GAL4-NOR1(LBD) assessed as transactivation after 12 hrs by transactivation assay; assay type: functional, cell-based; conditions: BGC-823
[16] = biological target: T1, Nuclear receptor subfamily 4immunitygroup A member 1; assay: Induction of Nur77-SRC3 interaction in HEK293T cells by GST-pull-down assay; assay type: cell-based; conditions: HEK-293T; procedure, shortened: as §3
[17] = biological target: Nuclear receptor subfamily 4 group A member 1 (Mus musculus) (UniProt P12813); assay: Agonist activity at Nur77 in Nr4a1 deficient mouse C57BL/6 assessed as fructose-1,6-bisphosphatase mRNA at 50 mg/kg, ip by real-time PCR analysis; assay type: functional, organism-based; design: dose 50 mg/kg
SW-620 = assay: Antiproliferative activity against human SW620 cells assessed as number of viable cells after 72 hrs by MTT assay; assay type: functional
Procedure, shortened: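 BGC-823 gastric and SW620 colon cancer cells incubated 72 h with various Csn-B concentrations; viable cells counted by MTT assay.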

[18] = biological target: T1, Nuclear receptor subfamily 4immunitygroup A member 1; assay: Induction of SRC2-enhanced Nur77 transactivational activity in human BGC823 cells after 12 hrs by luciferase/beta-galactosidase reporter assay; assay type: cell-based; conditions: BGC-823; procedure, shortened: as §2
[19] = biological target: T1, Nuclear receptor subfamily 4immunitygroup A member 1; assay: Induction of Nur77-SRC1 interaction in human 293T cells by GST-pull-down assay; assay type: cell-based; procedure, shortened: as §3
[20] = biological target: T1, Nuclear receptor subfamily 4immunitygroup A member 1; assay: Binding affinity to Nur77 receptor expressed in human BGC823 cells; assay type: cell-based, BGC-823
BGC-823 [21] = assay: Induction of Nur77 mediated apoptosis in human BGC823 cells assessed as cytochrome C release […] at 5 uM after 24 hrs by Western blotting analysis; assay type: functional, cell-based
HepG2 = assay: Antiproliferative activity against human HepG2 cells assessed as number of viable cells after 72 hrs by MTT assay; assay type: functional, cell-based
BGC-823 [22] = assay: Induction of Nur77 mediated apoptosis in human BGC823 cells transfected with si-Nur77 at 5 uM after 48 hrs by flow cytometry assay; assay type: functional; conditions: in the assay text read “5 ug/ml” for “5 uM”
Procedure, shortened: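 BGC-823 gastric cancer cells, transfected or not with Nur77 siRNA or scrambled control siRNA, then exposed to 5 μg ml-1 for 48 h. Apoptotic cells were counted by flow cytometry.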

Mus musculus [23] = species on record: Mus musculus; assay: Antiproliferative activity against mouse ME-Hep4 cells assessed as number of viable cells after 72 hrs by MTT assay; assay type: functional, cell-based
BGC-823 [24] = assay: Induction of Nur77 mediated apoptosis in human BGC823 cells at 5 ug/ml after 48 hrs by flow cytometry assay
[25] = biological target: T1, Nuclear receptor subfamily 4immunitygroup A member 1; assay: Agonist activity at nuclear orphan receptor Nur77 expressed in human BGC823 cells co-transfected with pLuc-2900 containing Nr4a1 promoter assessed as transcriptional activity; assay type: functional, cell-based; conditions: BGC-823
[26] = biological target: Nuclear receptor subfamily 4 group A member 1 (Mus musculus) (UniProt P12813); assay: Agonist activity at Nur77 in wild-type mouse C57BL/6 assessed as hexokinase gene at 50 mg/kg, ip within 30 to 300 mins by real-time PCR analysis; assay type: functional, organism-based; design: dose 50 mg/kg
[27] = test system: Mycobacterium tuberculosis; assay: Antimicrobial activity against Mycobacterium tuberculosis; assay type: functional, organism-based
[28] = biological target: T1, Nuclear receptor subfamily 4immunitygroup A member 1; assay: Agonist activity at nuclear orphan receptor Nur77 in human BGC823 cells bearing beta-galactosidase expression vector assessed as transcriptional activation of retinoic acid receptor response element after 12 hrs by luciferase assay; assay type: functional, cell-based; conditions: BGC-823
[29] = biological target: Nuclear receptor subfamily 4 group A member 1 (Mus musculus) (UniProt P12813); assay: Agonist activity at Nur77 in wild-type mouse C57BL/6 assessed as hexokinase mRNA at 50 mg/kg, ip after 300 mins by real-time PCR analysis; assay type: functional, organism-based; design: dose 50 mg/kg

T1 sequence (P22736 whole entry): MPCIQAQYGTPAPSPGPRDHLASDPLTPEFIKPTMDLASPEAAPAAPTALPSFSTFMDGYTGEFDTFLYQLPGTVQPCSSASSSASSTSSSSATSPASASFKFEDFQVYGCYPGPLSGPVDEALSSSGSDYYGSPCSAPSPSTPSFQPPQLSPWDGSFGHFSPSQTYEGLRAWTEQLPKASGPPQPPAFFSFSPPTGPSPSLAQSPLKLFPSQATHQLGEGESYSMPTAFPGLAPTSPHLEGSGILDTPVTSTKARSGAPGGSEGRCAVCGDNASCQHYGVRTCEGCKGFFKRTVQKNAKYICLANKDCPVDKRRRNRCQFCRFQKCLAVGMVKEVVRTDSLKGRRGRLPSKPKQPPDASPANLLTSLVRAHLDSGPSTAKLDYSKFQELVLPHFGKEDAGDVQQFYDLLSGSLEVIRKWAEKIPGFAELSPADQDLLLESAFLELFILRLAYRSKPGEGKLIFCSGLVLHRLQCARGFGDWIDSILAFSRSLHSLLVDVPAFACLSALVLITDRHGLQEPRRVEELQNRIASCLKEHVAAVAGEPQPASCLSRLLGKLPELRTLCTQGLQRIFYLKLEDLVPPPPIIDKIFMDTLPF
Chain of Nuclear receptor subfamily 4 group A member 1 (Mus musculus) (P12813 whole entry, the tested form may be a part): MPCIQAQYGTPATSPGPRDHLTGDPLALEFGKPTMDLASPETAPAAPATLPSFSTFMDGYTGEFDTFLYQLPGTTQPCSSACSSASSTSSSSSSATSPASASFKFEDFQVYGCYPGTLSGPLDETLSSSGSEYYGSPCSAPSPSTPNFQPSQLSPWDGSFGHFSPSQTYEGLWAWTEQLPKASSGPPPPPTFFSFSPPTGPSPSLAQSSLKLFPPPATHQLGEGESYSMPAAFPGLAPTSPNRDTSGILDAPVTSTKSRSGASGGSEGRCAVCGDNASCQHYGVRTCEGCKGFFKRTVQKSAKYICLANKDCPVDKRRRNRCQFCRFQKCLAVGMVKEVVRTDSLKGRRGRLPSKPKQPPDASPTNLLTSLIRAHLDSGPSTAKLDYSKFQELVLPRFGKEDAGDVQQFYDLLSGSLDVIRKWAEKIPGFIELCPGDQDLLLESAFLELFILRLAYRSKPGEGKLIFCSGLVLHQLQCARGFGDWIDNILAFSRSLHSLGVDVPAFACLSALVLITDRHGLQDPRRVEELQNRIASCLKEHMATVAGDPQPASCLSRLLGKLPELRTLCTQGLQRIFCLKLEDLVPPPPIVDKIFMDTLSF
Chain of Nuclear receptor subfamily 4 group A member 3 (Homo sapiens) (Q92570 whole entry, the tested form may be a part): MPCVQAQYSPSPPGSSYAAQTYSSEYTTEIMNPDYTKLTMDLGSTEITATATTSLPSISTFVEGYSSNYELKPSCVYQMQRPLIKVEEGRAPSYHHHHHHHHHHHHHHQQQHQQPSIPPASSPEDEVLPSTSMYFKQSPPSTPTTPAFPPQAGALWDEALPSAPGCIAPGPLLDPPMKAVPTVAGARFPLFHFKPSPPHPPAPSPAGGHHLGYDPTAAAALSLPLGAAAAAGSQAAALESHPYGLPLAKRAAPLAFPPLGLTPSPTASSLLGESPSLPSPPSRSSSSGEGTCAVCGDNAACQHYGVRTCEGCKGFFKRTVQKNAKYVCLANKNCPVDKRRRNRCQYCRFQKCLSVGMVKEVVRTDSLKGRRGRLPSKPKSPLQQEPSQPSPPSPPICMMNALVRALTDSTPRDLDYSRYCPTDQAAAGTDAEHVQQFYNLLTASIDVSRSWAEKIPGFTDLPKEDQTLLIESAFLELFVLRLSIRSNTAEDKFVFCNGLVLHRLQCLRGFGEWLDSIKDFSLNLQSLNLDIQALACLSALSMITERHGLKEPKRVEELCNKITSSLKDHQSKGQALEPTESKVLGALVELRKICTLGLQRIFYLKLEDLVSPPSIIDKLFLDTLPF
Chain of Nuclear receptor subfamily 4 group A member 2 (Homo sapiens) (P43354 whole entry, the tested form may be a part): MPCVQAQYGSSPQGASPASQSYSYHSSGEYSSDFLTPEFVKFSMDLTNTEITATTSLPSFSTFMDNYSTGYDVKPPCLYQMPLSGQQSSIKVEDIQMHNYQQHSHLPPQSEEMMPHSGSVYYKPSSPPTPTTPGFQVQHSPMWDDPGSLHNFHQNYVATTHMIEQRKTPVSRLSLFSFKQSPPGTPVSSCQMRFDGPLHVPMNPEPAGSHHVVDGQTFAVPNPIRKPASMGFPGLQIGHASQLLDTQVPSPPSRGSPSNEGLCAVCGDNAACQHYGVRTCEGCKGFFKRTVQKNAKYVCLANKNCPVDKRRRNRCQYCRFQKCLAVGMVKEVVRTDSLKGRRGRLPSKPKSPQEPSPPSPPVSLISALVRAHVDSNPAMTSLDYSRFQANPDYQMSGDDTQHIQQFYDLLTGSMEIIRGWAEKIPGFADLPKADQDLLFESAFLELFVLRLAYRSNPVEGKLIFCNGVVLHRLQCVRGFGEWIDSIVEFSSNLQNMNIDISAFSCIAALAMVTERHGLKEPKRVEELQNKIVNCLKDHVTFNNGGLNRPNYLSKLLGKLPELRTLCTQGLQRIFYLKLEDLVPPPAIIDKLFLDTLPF

CCCCCCCC(=O)c1c(O)cc(O)cc1CC(=O)OCC [CYTOSPORONE B]
250 mg/L: IC50 [27]
inactive: Activity [1] | Activity [4] | Activity [5] | Activity [14] | Activity [15] | Activity [16] | Activity [17] | Activity [26] | Activity [28] | Activity [29]
11.4 mM: Activity (Mus musculus [13])
20.1%: Activity (BGC-823 [22])
63.5%: Activity (BGC-823 [24])
active: Activity [3] | Activity (BGC-823 [6]) | Activity [7] | Activity [8] | inhibition (L02) | Activity [9] | Activity [11] | Activity (BGC-823 [12]) | Activity [18] Dose-dependent effect | Activity [19] | Activity (BGC-823 [21]) | Activity (HepG2) | inhibition (Mus musculus [23]) | Activity [25]
5.8 mM: Activity (Mus musculus [2])
0.74 µM: Kd [20]
3.05: fold change (FC) [10]
>70%: inhibition (INH) (SW-620)
